Active and inactive are the calls of the source. The calls are words filed in the database; no cut-off is given here.
How the values were obtained:
[1] = Retardation factor of the compound in cyclohexylamine-water-methyl ethyl ketone-1-butanol at 1:2.5:5:5 ratio by paper chromatography; type: physicochemical; details: buffer
Outline: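 Paper chromatography in cyclohexylamine–water–methyl ethyl ketone–1-butanol (1:2.5:5:5). Rf values compared with allothreonine and threonine run in the same system.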

[2] = system: Lactiplantibacillus plantarum; test: Antimicrobial activity against Lactobacillus arabinosus 8014 assessed as growth inhibition up to 300 ug/ml; type: functional, organism-based
Outline: (§1)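 Microbial growth toxicity tested by typical microbial procedures; each isomer at concentrations up to 300 μg/ml.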

[3] = system: Escherichia coli; test: Antimicrobial activity against Escherichia coli W assessed as growth inhibition up to 300 ug/ml; type: functional; outline: as §1
[4] = system: Jensen sarcoma; test: Inhibition of growth of rat Jensen sarcoma cells assessed as new cells at 50 ug/ml after 72 hrs in presence of 26 ug/ml serine (reference value: 100%); type: functional; set-up: scale not given: the % may be the effect or the level left
Outline: (§2)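 Jensen sarcoma cells seeded at 400000 cells/flask in replicate flasks in McCoy's 7a medium with 10% fetal calf serum, gassed with 8% CO2–92% air, 37°, 24 hr, then counted for zero time. Medium replaced with fresh medium containing analog at 50 μg/ml, with threonine added as listed and serine in medium at 26 μg/ml. Medium renewed at 48 hr. New cells counted at 72 hr, expressed as % of control in normal medium.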

[5] = system: Enterococcus faecalis; test: Antimicrobial activity against Streptococcus faecalis 8043 assessed as growth inhibition up to 300 ug/ml; type: functional, organism-based; outline: as §1
[6] = system: Escherichia coli; test: Antimicrobial activity against Escherichia coli 9723 assessed as growth inhibition up to 300 ug/ml; type: functional, organism-based; outline: as §1
[7] = system: Jensen sarcoma; test: Inhibition of growth of rat Jensen sarcoma cells assessed as new cells at 50 ug/ml after 72 hrs in presence of 50 ug/ml threonine and 26 ug/ml serine (reference value: 100%); type: functional; set-up: scale not given: the % may be the effect or the level left; outline: as §2
[8] = system: Jensen sarcoma; test: Inhibition of growth of rat Jensen sarcoma cells assessed as new cells at 50 ug/ml after 72 hrs in presence of 18 ug/ml threonine and 26 ug/ml serine (reference value: 100%); type: functional; set-up: scale not given: the % may be the effect or the level left; outline: as §2
[9] = system: Leuconostoc mesenteroides; test: Antimicrobial activity against Leuconostoc mesenteroides 10830 assessed as growth inhibition up to 300 ug/ml; type: functional; outline: as §1
[10] = system: Jensen sarcoma; test: Inhibition of growth of rat Jensen sarcoma cells assessed as new cells at 50 ug/ml after 72 hrs in presence of 25 ug/ml threonine and 26 ug/ml serine (reference value: 100%); type: functional; set-up: scale not given: the % may be the effect or the level left; outline: as §2

Row | Rf [1] | SMILES | growth inhibition (GI) [2] | growth inhibition (GI) [3] | Activity [4] [%] | growth inhibition (GI) [5] | growth inhibition (GI) [6] | Activity [7] [%] | Activity [8] [%] | growth inhibition (GI) [9] | Activity [10] [%]
1 | 0.41 | C[C@H](O)[C@H](N)C(=O)O | – | – | – | – | – | – | – | – | –
2 | 0.38 | N[C@@]1(C(=O)O)CCC[C@@H]1O (relative stereo) | inactive | inactive | 12 | inactive | inactive | 68 | 69 | inactive | –
3 | 0.45 | N[C@@]1(C(=O)O)CCC[C@H]1O (relative stereo) | inactive | inactive | 12 | inactive | inactive | 68 | 68 | inactive | –
4 | – | NC1(C(=O)O)CCCC1 [CYCLOLEUCINE] | – | – | 0 | – | – | – | – | – | 5
5 | 0.54 | C[C@@H](O)[C@H](N)C(=O)O [THREONINE] | – | – | – | – | – | – | – | – | –

Reference: ChEMBL document CHEMBL3272082, “Racemic diastereoisomers of 1-amino-2-hydroxycyclopentanecarboxylic acid” (J Med Chem, 1976)
